# Screening data: PubChem, several laboratories
# SENP1 FRET inh – SENP1 (human) catalytic domain inhibition. 0.21% of 360,000 active. Q9P0U3. recombinant SENP1 catalytic domain, CyPet-SUMO1-YPet FRET cleavage. inhibition, % at 10 µM. AID 624204;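 active means inhibition at least 30% at 10 µM, raw YFP signal under a set limit, fluorescence ratio 0.5 to 1.5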
#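 Assay system: hSENP1 catalytic domain, recombinant. Amount: SENP1 enzyme, 20 pM final. Schedule: 50 min reaction, RT, dark. Technique: FRET, CFP and YFP emission. Control set: no-enzyme wells low, DMSO-plus-enzyme wells high control.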
# GASC-1 inh – blocks human GASC-1 demethylase activity; Q9H3R0; GST-JMJD2C(1-420) H3K9me3 demethylation, DELFIA europium; inhibition, % at 2.35 µM; 0.069% of 330,000 active;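 active means more than half of a compound's replicate wells show inhibition beyond 50%, single wells judged on their own value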;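 further: signal counts dimethyl H3K9 product captured on neutravidin plate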
# FAS-TE inh – inhibitors of human fatty acid synthase thioesterase domain | recombinant FAS-TE, OMFH fluorogenic substrate, fluorescence endpoint | AID 602261 | P49327 | inhibition, % at 15 µM | 0.67% of 360,000 active;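 active means compounds whose normalised, plate-corrected inhibition of enzyme fluorescence in the single-dose primary screen is 50% or more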
# Arr AP2 block – inhibitors of human beta-arrestin and AP2 interaction; inhibition, % at 10 µM; FITC-arrestin peptide / GST-AP2 beads, flow cytometry; AP2 beta2 appendage carries R879A mutation; 0.31% of 340,000 active;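 active means inhibition above a set limit, near 3 SD of compounds lacking own fluorescence, cut at about 54% in these data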
#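 System: GST-AP2 R879A bound to glutathione beads, E. coli-expressed. Also added: 50 nM FITC-arrestin peptide. Schedule: compound with beads 12 min RT, then probe 1 h RT. Signal: bead flow cytometry, FITC channel. Read-out basis: percent response.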
# SENP1 inh conf – SENP1 (human) inhibition, single concentration confirmation; shares compounds with SENP1 FRET inh; recombinant SENP1, CyPet-SUMO1-YPet FRET cleavage; inhibition, % at 10 µM; 34% of 520 active; in the data active means inhibition mostly above about 35%, no sharp cut-off; inactive means mostly below about 32%
# SENP1 kin conf – confirmation of human SENP1 SUMO protease inhibitors, kinetic; shares compounds with SENP1 FRET inh; recombinant SENP1, CyPet-SUMO1-YPet FRET kinetic cleavage; 26% of 520 active; inhibition, % at 10 µM; in the data active means inhibition mostly above about 32%, no sharp cut-off; inactive means mostly below about 29%
# Numbers stand for hits; 0 = inactive; ? = inconclusive; - = no result given; ! = not active in a repeat. Most compounds without a hit are left out; they make up all but 1.1% or so of the library.
SMILES,SENP1 FRET inh,GASC-1 inh,FAS-TE inh,Arr AP2 block,SENP1 inh conf,SENP1 kin conf
Nc1ccc2c(c1)C(=NO)c1cc([N+](=O)[O-])ccc1-2,82.6,-,0,0,86.4,46.5
COc1ccc(N2CCN(C(=O)c3ccc4c(c3)NC(=O)C(CSCc3ccccc3F)N4)CC2)cc1 (stereo not given),33.0,-,0,-,0,0
C[C@]12C(=O)N(c3ccccc3)C(=O)N1[C@@H]1c3ccccc3OC[C@@H]1[C@H]2c1ccccc1,0,0,0,0,-,-
Cc1ccc(-c2nc(N/N=C/c3cccc([N+](=O)[O-])c3)c3ccccc3n2)cc1,31.2,0,0,0,0,0
CCCCNC(=S)N(C)/N=C/c1ccc(F)cc1,0,0,0,0,-,-
Cc1ccc2nc(SCC(=O)c3ccc4c(c3)NC(=O)CO4)[nH]c2c1,0,0,0,0,-,-
CCN(CC(=O)NCc1ccc(Cl)cc1)C(=O)/C=C/c1ccccc1,0,0,0,0,-,-
Cc1nc2cc(NCc3ccc(Cl)cc3)ccc2n1C,31.2,0,0,0,0,0
Nc1ccc2c(c1)-c1ccc(F)cc1C2=O,82.1,-,0,0,49.3,0
COC(=O)[C@@]1(Cc2ccc(F)cc2)[C@H]2c3cc(C(=O)N4CCCC4)n(CCc4ccc(OC)c(Br)c4)c3C[C@H]2CN1C(=O)c1ccccc1,0,-,0,-,-,-
CC(C)(C)OC(=O)NCCc1nnc(SCc2ccccc2Cl)o1,0,0,0,0,-,-
O=C1CCc2cc(S(=O)(=O)Nc3ccccc3)cc3c2N1CCC3,0,0,0,0,-,-
Cc1cc(=O)[nH]c2c(C)cc(S(=O)(=O)NCc3ccccc3)cc12,0,0,0,0,-,-
O=c1oc(-c2cccnc2)nc2ccccc12,0,?,0,0,-,-
Fc1ccc(-c2cnn3c(-c4cccs4)ccnc23)cc1,56.0,0,0,0,0,0
O=[N+]([O-])c1ccc(-c2cn(-c3ccccc3F)c(=S)[nH]2)cc1,30.0,0,0,0,0,0
Cc1nc2ccc(NS(=O)(=O)c3ccc(Br)cc3)cc2s1,40.5,0,0,0,0,0
COC(=O)C1=C(C)N(Cc2ccco2)C(=O)/C1=C\c1ccc(N(C)C)cc1,46.1,0,0,0,0,0
Cc1ccc(-n2nnnc2Sc2nc([N+](=O)[O-])nn2C)c(C)c1,0,0,0,0,-,-
Cc1cc(=O)n2[nH]c(C)cc2n1,0,0,0,0,-,-
COC(=O)CS(=O)(=O)c1nnc([C@H](Cc2ccccc2)NC(=O)OC(C)(C)C)o1,0,0,0,0,-,-
O=c1c2ccccc2nc(/C=C/c2cc(Br)ccc2O)n1CCO,75.9,0,0,0,83.6,45.0
Cc1nc2ccc(NS(=O)(=O)c3ccccc3F)cc2s1,54.8,0,0,0,0,38.2
CC1(C)CC(=O)C=C(c2ccc(-c3ccc4[nH]ccc4c3)cc2)C1=O,29.4,-,0,-,0,0
CN1Cc2c(N)cccc2C(c2ccccc2)C1 (stereo not given),74.1!,0,0,0,67.0,44.8
SMILES,SENP1 FRET inh,GASC-1 inh,FAS-TE inh,Arr AP2 block,SENP1 inh conf,SENP1 kin conf
O=[N+]([O-])c1ccc2c(c1)-c1ccccc1C2=NO,0,-,0,0,-,-
COc1ccc(/C=C/C(=O)Nc2ccc(OC)cc2[N+](=O)[O-])cc1,64.1,0,0,0,0,0
C/C(=N\NC(=O)c1ccc(O)cc1)c1ccc2c(c1)Nc1ccccc1S2,70.5,0,0,0,86.4,56.1
COc1ccc2oc(=O)c(/C(N)=N/NC(=O)c3ccncc3)cc2c1,36.6,0,0,0,0,0
Cc1c(C(=O)N2CCN(C(=O)c3ccccc3)CC2)oc2ccc(F)cc12,0,-,0,0,-,-
CCN1CCN(C(=O)c2ccc3c(Cl)c4c(nc3c2)CCCC4)CC1,0,0,0,0,-,-
O=C(CSc1nc2ccccc2o1)N1N=C(c2cccs2)CC1c1ccc(F)cc1 (stereo not given),0,0,0,0,-,-
O=[N+]([O-])c1ccc(C=NNc2ccccc2)cc1,71.6,-,0,0,59.0,43.0
CCOc1ccc(Cc2noc3c2C(=O)CCC3)cc1OCC,0,0,0,0,-,-
COc1ccc(N=Nc2nc3cc(Br)c(Br)cc3n2C)c(OC)c1,61.0,0,0,0,0,43.6
CN(C)C(=O)CSc1ccc(S(=O)(=O)N2CCCC2)cn1,39.2,-,0,0,43.9,42.2
Cc1ccc2nc3sc(C(=O)NCc4ccco4)c(N)c3cc2c1,34.3,0,0,0,110.2,71.2
Cc1nc2ccc(NS(=O)(=O)c3ccc(F)c(F)c3)cc2s1,54.0,0,0,0,0,0
COc1ccc(OC)c(CCNC(=O)c2ccc3c(=O)[nH]c4c(C(=O)NC(C)C)sc(=S)n4c3c2)c1,50.3,0,0,0,41.4,40.1
C/C(=N\NC(=O)c1ccccc1F)c1ccc2c(c1)Nc1ccccc1S2,35.1,0,0,0,59.8,39.3
CCOC(=O)C1CCCN(C2=NC(=O)/C(=C/c3ccc(O)c(OC)c3)S2)C1 (stereo not given),69.0,0,0,0,110.2,66.4
COc1ccc(C(=O)N/C(=C\c2cccc([N+](=O)[O-])c2)C(=O)Nc2cccc(C(=O)O)c2)cc1,0,0,0,0,-,-
Cc1cc2c(C)nc(N/N=C/c3ccc([N+](=O)[O-])cc3)nc2o1,35.9,0,0,0,0,0
COc1ccc(O)c(C(=O)c2cc(C#N)c(=O)n(CC3CCCO3)c2)c1 (stereo not given),38.9,0,0,0,0,35.8
COc1ccc(N/N=C(/C)c2cnnc(-c3ccccc3)n2)cc1,65.9,0,0,0,0,0
Cc1ccc2nc(SCC(=O)Nc3ccc(C)c([N+](=O)[O-])c3)[nH]c2c1,0,0,0,0,-,-
CCN1C(=O)c2cccc3c(NC(=O)c4cccc(N5C(=O)CCC5=O)c4)ccc1c23,57.8,0,0,0,43.5,0
O=C(Nc1cc2c(cc1Cl)-c1ccc([N+](=O)[O-])cc1C2=NO)C(F)(F)F,84.8,-,0,0,57.0,36.3
Cc1ccccc1-c1nc(CS(=O)CC(=O)NCc2ccc3c(c2)OCO3)c(C)o1 (stereo not given),0,0,0,0,-,-
C=CCNC(=O)CN(CCc1ccccc1)S(=O)(=O)c1ccccc1,0,0,0,0,-,-
SMILES,SENP1 FRET inh,GASC-1 inh,FAS-TE inh,Arr AP2 block,SENP1 inh conf,SENP1 kin conf
CCN(C(=O)COC(=O)c1oc2ccccc2c1C)c1c(N)n(Cc2ccccc2)c(=O)[nH]c1=O,0,0,0,0,-,-
COc1cc(C(=O)N2CCCC(c3cc(C(=O)NCc4ccc(F)cc4)no3)C2)cc(OC)c1C (stereo not given),0,-,0,-,-,-
CC(C)C(=O)Nc1nnc(COc2ccc(Cl)cc2)s1,45.7,0,0,0,0,0
CN(CC(=O)Nc1c(Cl)cccc1Cl)C(=O)CNC(=O)c1sc2ccccc2c1Cl,0,-,0,0,-,-
Cc1c(CC(=O)O)c(=O)oc2c(C)c(OCc3nn[nH]n3)ccc12,0,0,0,0,-,-
COc1cc(Br)c(/C=C/c2ccc3cccc(O)c3n2)cc1OC,0,0,0,0,-,-
COc1ccc(-n2c(SCC(=O)N(C)c3ccccc3)nc3c([nH]c4ccccc43)c2=O)cc1OC,0,0,0,0,-,-
N#Cc1cccnc1N1CCN(C(=O)c2cccc3c2C(=O)c2ccc(Cl)cc2S3(=O)=O)CC1,0,0,0,0,-,-
